This is one part of a sample in which hits are shown more often than they occur.
Dyrk1A ADPGlo = rat Dyrk1A kinase inhibitors, primary screen, biochemical, single point, plate reader | Dual specificity tyrosine-phosphorylation-regulated kinase 1A (Rattus norvegicus), Q63470 | ADP-Glo luminescence, NFATc1 peptide | inhibition, % at 12.5 µM | 310,000 compounds, 0.43% hits | AID 504441, 2011; in the data active = inhibition above about 50%;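 also: plate controls were vehicle with enzyme for no effect and no enzyme for full effect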
GSK3B inh = human GSK3beta kinase inhibitors, primary screen, biochemical, cell-free homogeneous, HTS | Glycogen synthase kinase-3 beta (Homo sapiens), P49841 | GST-GSK3beta kinase, ADP-Glo luminescence, 60 min; active compounds read low | activity score (negative = inhibition), % at 10 µM | 300,000 compounds, 0.038% hits;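 active = more than half of replicate wells score below -50%, meaning over 50% inhibition versus plate controls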;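 also: 0% = median DMSO wells and -100% = median GW8510 positive control wells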
Target sequence (P49841 whole entry, looked up): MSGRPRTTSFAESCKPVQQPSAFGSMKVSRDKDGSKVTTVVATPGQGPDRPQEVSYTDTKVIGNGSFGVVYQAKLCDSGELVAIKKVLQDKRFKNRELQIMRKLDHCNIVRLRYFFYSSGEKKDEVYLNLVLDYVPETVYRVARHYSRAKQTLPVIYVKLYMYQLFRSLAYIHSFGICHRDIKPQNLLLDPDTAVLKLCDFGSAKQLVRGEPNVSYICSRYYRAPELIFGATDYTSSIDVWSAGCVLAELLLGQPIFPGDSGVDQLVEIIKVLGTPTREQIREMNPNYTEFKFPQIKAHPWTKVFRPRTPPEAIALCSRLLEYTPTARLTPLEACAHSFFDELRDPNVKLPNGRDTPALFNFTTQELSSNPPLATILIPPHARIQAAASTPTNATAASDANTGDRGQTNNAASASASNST
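Test system: GST-tagged human GSK3beta kinase, cell-free; evaluation: activity score scaled between in-plate DMSO and GW8510 controls; measured by: ADP-Glo luminescence; incubation: 60 min reaction, RT; benchmarks: DMSO and 20 µM GW8510; reagent: peptide substrate plus 25 µM ATP (final); medium: Tris/MgCl2 kinase buffer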
CDK5 p35 inh = inhibitors of human CDK5/p35 kinase, primary screen, biochemical, single concentration; Cyclin-dependent kinase 5 (Homo sapiens) + Cyclin-dependent kinase 5 activator 1 (Homo …; Recombinant CDK5/p35, ADP-Glo luminescence, 60 min; inhibition, % at 10 µM; 330,000 compounds, 0.01% hits;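 active = highest replicate inhibition of at least 50% and at least 75% of replicates reaching 50%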;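 also: plate controls were DMSO neutral control for no effect and GW8510 at 10 µM for full effect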
STK33 kinase inh = inhibitors of purified STK33 kinase, primary screen, biochemical, ADP-Glo luminescence, homogeneous, cell-free | MBP phosphorylation | 320,000 compounds, 0.073% hits | Serine/threonine-protein kinase 33 (Homo sapiens), Q9BYT3 | inhibition, % at 10 µM;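 active = inhibition at or above 25%, using the most active replicate where run in duplicate; inactive = inhibition below 25%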
GSK3A inh = blockers of GSK3A enzyme activity – biochemical, luminescence, cell-free homogeneous, HTS, primary screen; 320,000 compounds, 0.1% hits; inhibition, % at 10 µM; Glycogen synthase kinase-3 alpha (Homo sapiens), P49840; GSK-3 alpha kinase, ADP-Glo luminescence, 60 min; AID 2650, 2010;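 active = more than half of replicates show inhibition above 20%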;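 also: GST-tagged GSK-3 alpha with peptide substrate and 25 µM ATP; 0% = DMSO neutral wells and 100% = GW8510 positive control wells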
* hit, by the source's call; nt = no result given; ! = not confirmed by another sample.

SMILES | Dyrk1A ADPGlo | GSK3B inh | CDK5 p35 inh | STK33 kinase inh | GSK3A inh
CCCCCCCCCCCCCCCCn1cc[n+](C)c1 | 0.2 | -17.8 | 4.2 | 26.8*! | 24.3
CN1CCN(C(=O)c2cnn3c2NC(c2ccccc2)CC3C(F)(F)F)CC1 (centres undefined) | -0.4 | 0.3 | -2.4 | 0.2 | -1.3
COC(=O)c1ccc2c(c1)C(=O)/C(=C/c1ccc(O)cc1)O2 | 26.4 | -17.3 | 0.6 | -1.3 | -1.7
COc1ccc(S(=O)(=O)N2CCOCC2)cc1NC(=O)c1ccc(S(=O)(=O)N(C)c2ccccc2OC)cc1 | nt | nt | 0.7 | nt | nt
COc1ccc(C(=O)N2CCN(c3ccc(C)cc3)CC2)cc1OC | 4.9 | -0.3 | -4.7 | -1.3 | 2.1
N#CC(C#N)=C1c2cc(S(N)(=O)=O)ccc2-c2ccc(S(N)(=O)=O)cc21 | 10.2 | nt | -1.4 | nt | nt
CCN(CC)Cc1cc2[nH]c3c4ccc(Cl)cc4ncc3c2cc1OC | nt | -52.0* | 0.1 | nt | nt
C=CC(=O)Nc1cccc(Nc2nc(N[C@H]3CC[C@H](N(C)C)CC3)nc3c2ncn3C(C)C)c1 | 88.2* | nt | 83.2* | nt | nt
CC(OC(=O)c1ccc(Cl)nc1)C(=O)Nc1ccc2c(c1)OCO2 (centres undefined) | 5.6 | nt | 1.5 | -1.1 | -3.2
O=C(N/N=C/c1cn(-c2ccccc2)nc1-c1cccnc1)c1cccnc1 | -1.1 | -2.5 | -3.4 | -1.4 | -0.5
CCOc1ccccc1NC(=O)C(Sc1nnnn1C)c1ccccc1 (centres undefined) | 11.4 | 0.4 | -0.4 | -1.9 | -2.6
COc1ccc2oc3cc(C)[n+]([O-])c(-c4ccc(C)cc4)c3c2c1 | 20.8 | -55.1* | 1.2 | 1.4 | 52.7*
C/C(=N/Nc1ccnc2cc(Cl)ccc12)c1ccc(O)cc1 | 10.6 | -0.4 | -2.3 | 31.7* | -0.3
COc1ccc2noc3c2c1C(=O)c1ccccc1-3 | 15.2 | 1.3 | -0.5 | 12.0 | 6.2
CCOC(=O)c1nnn(-c2nonc2N)c1-c1ccccc1Cl | 5.6 | -24.0 | -0.3 | 2.4 | 54.9*
Cc1ccnc(NC(=O)C(C)n2cc([N+](=O)[O-])cn2)c1 (centres undefined) | nt | -74.1* | 1.8 | -2.0 | 25.4
COc1ccc(C2=Nn3c(nnc3-c3ccco3)SC2)cc1 | 38.0 | -2.5 | 1.8 | 0.3 | 16.3
Fc1cccc(Nc2nc(-c3ccncc3)nc3ccccc23)c1 | 1.7 | -75.0* | -1.3 | -0.8 | -0.2
CCc1ccc(C2CC(=O)N3CN(c4ccccc4)CSC3=C2C#N)cc1 (centres undefined) | 8.3 | -6.3 | 2.2 | -0.6 | -1.1
C=CCN1[C@@H](Cc2ccccc2)COCCS1(=O)=O | -4.1 | nt | -1.0 | nt | nt
Nc1nc(NCCCN2CCOCC2)nc(Nc2cccc(F)c2)c1[N+](=O)[O-] | 37.5 | -70.6* | 0.3 | -3.2 | 56.5*
CCn1c2ccccc2c(=O)c2ccccc21 | 41.5 | -17.9 | 3.5 | 31.2* | 10.1
COc1cccc(-c2nnc3n2N=C(c2cc(OC)ccc2OC)CS3)c1 | 30.3 | 1.6 | -0.1 | -0.4 | 1.1
CN1CCN(c2nc(-c3ccccc3O)nc3ccccc23)CC1 | -0.9 | -1.2 | -0.2 | 32.2* | 4.8
CCOc1ccc(N2C(=O)C3Sc4[nH]c(=O)sc4C(c4ccc(OC)c(OC)c4)C3C2=O)cc1 (centres undefined) | -3.7 | 0.3 | -1.7 | -3.1 | -2.2
SMILES | Dyrk1A ADPGlo | GSK3B inh | CDK5 p35 inh | STK33 kinase inh | GSK3A inh
Nc1nc(Nc2ccc(Cl)cc2)nc(NCCO)c1[N+](=O)[O-] | nt | -15.9 | nt | 3.4 | 54.7*
COc1c(-c2ccc(O)c(O)c2)oc2cc(O)cc(O)c2c1=O | 85.2* | 0.5 | 9.5 | 17.5 | 90.1*
NC1(C(=O)O)CSSC1 | 0.0 | nt | 2.0 | nt | nt
O=C1NC(=S)/C(=C\c2ccc(-c3ccccc3Cl)o2)S1 | 3.0 | 2.9 | -1.3 | -1.4 | -4.6
COc1ccc(OCC(=O)N(C)Cc2ccccc2)cc1 | 0.5 | -1.4 | -1.2 | -5.3 | 0.9
Cc1nnc2c3ccccc3c(-c3ccc(O)cc3)nn12 | -1.8 | 1.5 | -1.3 | -0.3 | nt
O=C(O)c1ccc(S(=O)(=O)/N=C2\C=C(Nc3ccccc3F)C(=O)c3ccccc32)cc1 | 56.7* | -12.1 | 4.0 | 18.5 | 20.3
Cc1ccc(CSc2nnc(SCC(=O)N/N=C/c3ccc(C(=O)O)cc3)s2)cc1 | -6.0 | -10.2 | 2.7 | -1.0 | 3.2
COc1ccc(Nc2nccc(-c3ccc(C#N)cc3)n2)cc1 | 16.5 | -4.1 | 54.6* | -0.3 | 4.5
Cc1ccc(-c2nc(Nc3cccc(O)c3)c3ccccc3n2)cc1 | 64.3* | 0.3 | 0.6 | -0.4 | 16.5
Nc1nc(-c2cc(O)ccc2[N+](=O)[O-])cc(-c2ccccc2)c1[N+](=O)[O-] | 23.4 | -2.3 | 0.4 | 28.1* | 1.6
CN(C(=O)c1cccc(NC(=O)Cc2ccc(NC(=O)C3CCCN(C(=O)C4CCC4)C3)cc2)c1)C1CCC1 (centres undefined) | 1.4 | nt | -1.1 | nt | nt
COc1ccc(S(=O)(=O)N2CCOCC2)cc1NC(=O)CN1CCN(C)CC1 | 10.2 | -0.9 | -0.3 | -0.8 | 0.5
Nc1nc(NCCCN2CCOCC2)nc(Nc2ccc(F)cc2)c1[N+](=O)[O-] | 9.8 | 12.0 | 0.2 | 0.3 | 51.0*
Cc1cc(Cn2nc(-c3ccccc3)cc2C(=O)NCC2CC2)on1 | -4.2 | 0.1 | -0.5 | -0.1 | -5.2
O=C(NCCc1nc2ccccc2[nH]1)/C(=C/c1ccc2c(c1)OCO2)NC(=O)c1ccccc1Cl | 17.3 | -5.1 | 0.9 | 1.9 | 1.5
COC(=O)c1nnn(-c2nonc2N)c1CN1CCc2ccccc21 | 4.6 | -5.8 | 1.1 | -1.6 | 63.6*
COc1ccc(-c2c3c(cc(C)[n+]2[O-])oc2ccc(OC)cc23)cc1 | 44.8 | -43.5 | nt | 0.7 | 33.9
O/N=C/c1cn(-c2ccccc2)nc1-c1cccnc1 | 0.0 | -28.9 | 1.4 | -0.4 | 70.5*
C[C@H]1CN([C@@H](C)CO)C(=O)c2cc(NC(=O)CCN3CCOCC3)ccc2O[C@H]1CN(C)C(=O)Nc1ccc(F)cc1 | -2.0 | nt | -1.3 | -1.3 | -1.6
COCCCNc1nc(N)c([N+](=O)[O-])c(NCc2ccccc2)n1 | 10.8 | -1.4 | 0.6 | -1.7 | 3.1
CC(=O)n1cc(-c2ccncc2)c2ccccc21 | 68.6* | -13.5 | 2.1 | 9.7 | 23.5
CCc1c(C)c(C#N)c2nc3ccccc3n2c1NCc1ccccn1 | 1.1 | 0.4 | -1.3 | 3.9 | 81.4*
Nc1nonc1-n1nnc(C(=O)N/N=C/c2ccccc2F)c1-c1cccs1 | 36.2 | -0.1 | 9.6 | 2.3 | 64.0*
Nc1nc(NCc2ccc(Cl)cc2)nc(NCCO)c1[N+](=O)[O-] | 39.6 | -1.5 | 2.1 | -2.4 | 12.6
CCOc1cc(/C=N/NC(=O)C(=O)NCCCOC(C)C)cc(Br)c1O | 2.8 | -0.9 | nt | -0.4 | -0.1
CCn1ccnc1CN(C)Cc1cn(-c2ccccc2)nc1-c1ccc(OC)cc1F | -1.2 | 0.7 | 0.0 | 0.1 | -0.7

Source: PubChem BioAssay (Broad Institute)
